Test results taken from ChEMBL document CHEMBL1155488, “Carbamate derivatives of betulinic acid and betulin with selective cytotoxic activity” (Bioorg Med Chem Lett, 2010).
pIC50: −log10 of the molar value. Calls of active or inactive are those of the source. The rule behind the calls is not given here.

Assays:
SW480 [1] = test: Selectivity index, ratio of IC50 for human fibroblast to IC50 for human SW480 cells
Summary of the method: (§1)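 The selectivity index was calculated as the IC50 on human fibroblasts divided by the IC50 on the corresponding tumor cell line.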

HCT-8 [2] = test: Selectivity index, ratio of IC50 for human fibroblast to IC50 for human HCT8 cells; summary of the method: as §1
DLD-1 [3] = test: Cytotoxicity against human DLD1 cells after 96 hrs by SRB assay; format: functional, cell-based; conditions: DLD-1, 96 h
[4] = Cytotoxicity against human fibroblast after 96 hrs by SRB assay; format: cell-based
HT-29 [5] = test: Selectivity index, ratio of IC50 for human fibroblast to IC50 for human HT-29 cells; summary of the method: as §1
HCT-8 [6] = test: Cytotoxicity against human HCT8 cells after 96 hrs by SRB assay; format: functional, cell-based; conditions: HCT-8, 96 h
HCT-116 [7] = test: Selectivity index, ratio of IC50 for human fibroblast to IC50 for human HCT116 cells; summary of the method: as §1
[8] = Selectivity index, ratio of IC50 for human fibroblast to IC50 for human A253 cells; summary of the method: as §1
DLD-1 [9] = test: Selectivity index, ratio of IC50 for human fibroblast to IC50 for human DLD1 cells; summary of the method: as §1
A2780 [10] = test: Selectivity index, ratio of IC50 for human fibroblast to IC50 for human A2780 cells; summary of the method: as §1
MCF7 [11] = test: Cytotoxicity against human MCF7 cells after 96 hrs by SRB assay; format: functional, cell-based; conditions: MCF7, 96 h
A-431 [12] = test: Selectivity index, ratio of IC50 for human fibroblast to IC50 for human A431 cells; summary of the method: as §1
[13] = Selectivity index, ratio of IC50 for human fibroblast to IC50 for human Liposarcoma cells; summary of the method: as §1
8505C [14] = test: Cytotoxicity against human 8505C cells after 96 hrs by SRB assay; format: functional, cell-based
A549 [15] = test: Selectivity index, ratio of IC50 for human fibroblast to IC50 for human A549 cells; summary of the method: as §1
[16] = Cytotoxicity against human 518A2 cells after 96 hrs by SRB assay; format: functional, cell-based; conditions: 518A2, 96 h
FaDu [17] = test: Selectivity index, ratio of IC50 for human fibroblast to IC50 for human FADU cells; summary of the method: as §1
HT-29 [18] = test: Cytotoxicity against human HT-29 cells after 96 hrs by SRB assay; format: functional, cell-based; conditions: HT-29, 96 h
A549 [19] = test: Cytotoxicity against human A549 cells after 96 hrs by SRB assay; format: functional, cell-based; conditions: A549, 96 h
HCT-116 [20] = test: Cytotoxicity against human HCT116 cells after 96 hrs by SRB assay; format: functional, cell-based; conditions: HCT-116, 96 h
MCF7 [21] = test: Selectivity index, ratio of IC50 for human fibroblast to IC50 for human MCF7 cells; summary of the method: as §1
[22] = Cytotoxicity against human fibroblast at 100 uM after 96 hrs by SRB assay; format: cell-based
A-431 [23] = test: Cytotoxicity against human A431 cells after 96 hrs by SRB assay; format: functional, cell-based; conditions: A-431, 96 h
SW480 [24] = test: Cytotoxicity against human SW480 cells after 96 hrs by SRB assay; format: functional, cell-based; conditions: SW480, 96 h
A549 [25] = test: Induction of apoptosis in human A549 cells assessed as DNA fragmentation at equitoxic IC90 after 24 hrs by agarose gel electrophoresis
A2780 [26] = test: Cytotoxicity against human A2780 cells after 96 hrs by SRB assay; format: functional, cell-based; conditions: A2780, 96 h
FaDu [27] = test: Cytotoxicity against human FADU cells after 96 hrs by SRB assay; format: functional, cell-based
[28] = Cytotoxicity against human A253 cells after 96 hrs by SRB assay; format: functional, cell-based; conditions: A253, 96 h
[29] = Selectivity index, ratio of IC50 for human fibroblast to IC50 for human 518A2 cells; summary of the method: as §1
[30] = Cytotoxicity against human Liposarcoma cells after 96 hrs by SRB assay; format: functional, cell-based
SW-1736 = test: Cytotoxicity against human SW1736 cells after 96 hrs by SRB assay; format: functional, cell-based; conditions: SW-1736, 96 h
[31] = Selectivity index, ratio of IC50 for human fibroblast to IC50 for human SW1736 cells; summary of the method: as §1
8505C [32] = test: Selectivity index, ratio of IC50 for human fibroblast to IC50 for human 8505C cells; summary of the method: as §1
A549 [33] = test: Induction of apoptosis in human A549 cells assessed as caspase3/7 activation at equitoxic IC90 after 2 hrs; format: functional, cell-based
A549 [34] = test: Induction of apoptosis in human A549 cells assessed as caspase3/7 activation at equitoxic IC90 after 6 hrs; format: functional, cell-based

| SMILES | Ratio IC50 (SW480 [1]) | Ratio IC50 (HCT-8 [2]) | pIC50 (DLD-1 [3]) | pIC50 [4] | Ratio IC50 (HT-29 [5]) | pIC50 (HCT-8 [6]) | Ratio IC50 (HCT-116 [7]) | Ratio IC50 [8] | Ratio IC50 (DLD-1 [9]) | Ratio IC50 (A2780 [10]) | pIC50 (MCF7 [11]) | Ratio IC50 (A-431 [12]) | Ratio IC50 [13] | pIC50 (8505C [14]) | Ratio IC50 (A549 [15]) | pIC50 [16] | Ratio IC50 (FaDu [17]) | pIC50 (HT-29 [18]) | pIC50 (A549 [19]) | pIC50 (HCT-116 [20]) | further results |
| --- | --- | --- | --- | --- | --- | --- | --- | --- | --- | --- | --- | --- | --- | --- | --- | --- | --- | --- | --- | --- | --- |
| C=C(C)[C@@H]1CC[C@]2(COC(=O)NCC)CC[C@]3(C)[C@H](CC[C@@H]4[C@@]5(C)CC[C@H](OC(=O)NCC)C(C)(C)[C@@H]5CC[C@]43C)[C@@H]12 [BIS(ETHYLCARBAMATE)BETULIN] | >36.1 | >25.58 | 5.08 | < 4.00 | >16.13 | 5.41 | >26.04 | >10.3 | >12.02 | >22.88 | 4.75 | >16.45 | >8.31 | 5.03 | >34.36 | 5.09 | >12.69 | 5.21 | 5.54 | 5.42 | Ratio IC50 (MCF7 [21]): >5.65; Activity [22]: Non-toxic; pIC50 (A-431 [23]): 5.22; pIC50 (SW480 [24]): 5.56; Activity (A549 [25]): Active; pIC50 (A2780 [26]): 5.36; pIC50 (FaDu [27]): 5.10; pIC50 [28]: 5.01; Ratio IC50 [29]: >12.22; pIC50 [30]: 4.92; pIC50 (SW-1736): 5.44; Ratio IC50 [31]: >26.32; Ratio IC50 (8505C [32]): >10.65 |
| C=C(C)[C@@H]1CC[C@]2(COC(C)=O)CC[C@]3(C)[C@H](CC[C@@H]4[C@@]5(C)CC[C@H](OC(=O)NCC)C(C)(C)[C@@H]5CC[C@]43C)[C@@H]12 | 13.76 | 6.2 | 5.16 | 4.61 | 4.8 | 5.40 | 5.67 | 4.99 | 3.52 | 5.69 | 5.22 | 4.87 | 4.55 | 5.30 | 14.41 | 5.29 | 5.39 | 5.29 | 5.77 | 5.37 | Activity (A549 [33]): Active; Ratio IC50 (MCF7 [21]): 4.07; pIC50 (A-431 [23]): 5.30; pIC50 (SW480 [24]): 5.75; Activity (A549 [25]): Active; pIC50 (A2780 [26]): 5.37; pIC50 (FaDu [27]): 5.34; pIC50 [28]: 5.31; Ratio IC50 [29]: 4.76; pIC50 [30]: 5.27; pIC50 (SW-1736): 5.50; Ratio IC50 [31]: 7.73; Activity (A549 [34]): Active; Ratio IC50 (8505C [32]): 4.82 |
